The Kd is the concentration at which binding is half-saturated. A word on the IC50: it is the midpoint of a concentration-inhibition curve.

Active and inactive are the calls of the source. The rule behind the calls is not given here.

Data set [1] in a line: Binding affinity to recombinant Salmonella typhimurium His6-tagged OASS-A expressed in Escherichia coli by fluorimetric titration method. Further details: species or system Salmonella enterica subsp. enterica serovar Typhimurium. Put shortly: (§1)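 OASS coenzyme fluorescence titrated with ligand. Conditions were 0.5−1.0 μM enzyme in 100 mM Hepes, pH 7.0, at 20 °C. Excitation was at 412 nm and the emission spectra were recorded. Intensity at 500 nm, minus the ligand-free signal, was fitted to a single-site binding isotherm to give Kdiss.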

Data set [2] is described as follows: Binding affinity to recombinant Salmonella typhimurium His10-tagged OASS-B expressed in Escherichia coli by fluorimetric titration method. The arrangement: species or system Salmonella enterica subsp. enterica serovar Typhimurium. In a few lines:
as §1

Data set [3] is described as follows: Inhibition of recombinant Salmonella typhimurium His6-tagged OASS-A expressed in Escherichia coli using OAS as substrate by discontinuous assay. Further details: species or system Salmonella enterica subsp. enterica serovar Typhimurium.
Data set [4] can be described thus: Inhibition of recombinant Salmonella typhimurium His10-tagged OASS-B expressed in Escherichia coli using OAS as substrate by discontinuous assay. Further details: species or system Salmonella enterica subsp. enterica serovar Typhimurium.
The subject of data set [5] is Salmonella enterica subsp. enterica serovar Typhimurium. Put plainly: Binding affinity to recombinant Salmonella typhimurium His6-tagged OASS-A expressed in Escherichia coli at <20 uM by fluorimetric titration method. Put shortly: as §1
Data set [6] in a line: Solubility in 100 mM HEPES buffer at pH 7 containing 1% DMSO at >20 uM at 20 degC. The class given is physicochemical.

With `Cc1ccc(C[C@]2(C(=O)O)C[C@@H]2c2ccccc2)cc1` (racemic), the equilibrium dissociation constant (Kd) was 0.077 µM in data set [1] and 1.2 µM in data set [2].
`O=C(O)[C@H]1C[C@@H]1c1ccccc1` (relative stereo): the Kd in data set [1] was determined as 9.2 µM; in data set [2] it was 148 µM.
`O=C(O)[C@]1(Cc2ccc(Cl)cc2)C[C@H]1c1ccccc1`: the IC50 was 0.099 µM in data set [3] and 0.5 µM in data set [4]. Also, the equilibrium dissociation constant (Kd) in data set [1] was 0.054 µM; in data set [2] it was 0.42 µM.
On to `CC[C@]1(C(=O)O)C[C@@H]1c1ccccc1`, for which the Kd in data set [1] is 1200 µM; in data set [2], over 2000 µM.
Consider `O=C(O)[C@@]1(Cc2ccc(Cl)cc2)C[C@@H]1c1ccccc1`, for which the figures for the IC50 in data set [3] and in data set [4] were 14 µM and 48 µM, respectively. Besides, the Kd in data set [1] amounted to 84 µM; in data set [2], 152 µM.
In the case of `CC[C@]1(C(=O)O)C[C@@H]1c1ccccc1` (racemic), the Kd turned out to be 15 µM in data set [1] and 720 µM in data set [2].
For `O=C(O)[C@@]1(Cc2ccccc2)C[C@@H]1c1ccccc1` (racemic) the same measures were 0.2 µM and 4.1 µM.
With `O=C(O)[C@@]1(CCc2ccccc2)C[C@@H]1c1ccccc1` (relative stereo), the figures for the Kd in data set [1] and in data set [2] were 14 µM and 27 µM, respectively.
For `O=C(O)[C@]1(Cc2ccccc2)C[C@H]1c1ccccc1` the same measures were 0.067 µM and 1.66 µM.
For H-MNLNI-OH the same measures were 120 µM and 3000 µM.
For `Cc1ccc(C[C@@]2(C(=O)O)C[C@H]2c2ccccc2)cc1` the same measures were 0.028 µM and 0.49 µM.
For `O=C(O)[C@@]1(Cc2ccc(Cl)cc2)C[C@@H]1c1ccccc1` (racemic), the Kd in data set [1] came to 0.156 µM; in data set [2], 0.76 µM.
For `CC[C@@]1(C(=O)O)C[C@H]1c1ccccc1` the same measures were 12.1 µM and 860 µM.
For `Cc1ccc(C[C@]2(C(=O)O)C[C@@H]2c2ccccc2)cc1` the same measures were 81 µM and 121 µM.
Regarding `CCOC(=O)[C@@]1(Cc2ccccc2)C[C@@H]1c1ccccc1` (relative stereo), the outcome in data set [5] was inactive. The solubility entry in data set [6] is given as “Insoluble”.
For `O=C(O)[C@@]1(Cc2ccccc2)C[C@@H]1c1ccccc1`, the dissociation constant (Kd) in data set [1] stood at 50 µM; in data set [2], 197 µM.

The values are drawn from ChEMBL document CHEMBL3784941, “Rational Design, Synthesis, and Preliminary Structure-Activity Relationships of α-Substituted-2-Phenylcyclopropane Carboxylic Acids as Inhibitors of Salmonella typhimurium O-Acetylserine Sulfhydrylase” (J Med Chem, 2016).
